According to ChEMBL document CHEMBL4052609, “(+)-Strebloside-Induced Cytotoxicity in Ovarian Cancer Cells Is Mediated through Cardiac Glycoside Signaling Networks” (J Nat Prod, 2017):
The source made the active and inactive calls. No cut-off for these calls is given here.

What was measured:
[1] = Antiproliferative activity against human IOSE-80 cells after 72 hrs by CellTiter 96 aqueous one solution assay; format: cell-based; conditions: IOSE80, 72 h
How it was run: (§1)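 Log-phase cells harvested by trypsin with two PBS washes, seeded 5,000/well, incubated overnight. Serial dilutions of compound from DMSO stock added, 72 h exposure. Viability read by absorbance. IC50 (nM) calculated relative to DMSO solvent control.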

OVSAHO = test: Induction of apoptosis in human OVSAHO cells assessed as upregulation of cleaved PARP expression at 100 nM after 72 hrs by Western blot analysis; format: functional, cell-based
How it was run: (§2)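 Treated cells washed with PBS, lysed in RIPA on ice 15 min, cleared 14,000 g at 4 °C; 25 µg protein by BCA run on SDS-PAGE, PVDF, milk block, primary antibody overnight at 4 °C, HRP anti-rabbit, chemiluminescence; actin loading control; densitometry, n = 3, mean ± SEM.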

Homo sapiens [2] = species on record: Homo sapiens; test: Inhibition of sodium potassium ATPase in human OVCAR3 cells assessed as upregulation of p21 protein expression at 100 nM by Western blot analysis; format: cell-based; how it was run: as §2
Homo sapiens [3] = species on record: Homo sapiens; test: Inhibition of sodium potassium ATPase in human OVCAR3 cells assessed as downregulation of p53 protein expression at 100 nM after 72 hrs by Western blot analysis; format: cell-based; how it was run: as §2
OVCAR-8 = test: Antiproliferative activity against human OVCAR8 cells after 72 hrs by CellTiter 96 aqueous one solution assay; format: functional, cell-based; conditions: OVCAR-8, 72 h
How it was run: as §1, with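 “control. Cultures at 37 °C, 5% CO2 in their own media (RPMI, MEM, DMEM, or Medium 199/MCDB for IOSE-80).” for “control.”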

[4] = Antiproliferative activity against human OVSAHO cells after 72 hrs by CellTiter 96 aqueous one solution assay; format: functional, cell-based; how it was run: as §1
KURAMOCHI = test: Antiproliferative activity against human Kuramochi cells after 72 hrs by CellTiter 96 aqueous one solution assay; format: functional, cell-based; how it was run: as §1
Homo sapiens [5] = species on record: Homo sapiens; test: Inhibition of sodium potassium ATPase in human OVCAR3 cells assessed as increase in ERK phosphorylation levels at 100 nM after 120 mins by Western blot analysis; format: cell-based
How it was run: (§3)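 Cells exposed to 100 nM for indicated times; RIPA lysates, 25 µg protein on SDS-PAGE/PVDF probed for phospho-ERK and total ERK (1:500 each), HRP secondary, chemiluminescent detection.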

Homo sapiens [6] = species on record: Homo sapiens; test: Inhibition of sodium potassium ATPase in human OVSAHO cells assessed as downregulation of p53 protein expression at 100 nM after 72 hrs by Western blot analysis; format: cell-based
OVCAR-3 [7] = test: Induction of apoptosis in human OVCAR3 cells assessed as upregulation of cleaved PARP expression at 100 nM by Western blot analysis; format: functional, cell-based; how it was run: as §2
MDA-MB-231 = test: Antiproliferative activity against human MDA-MB-231 cells after 72 hrs by CellTiter 96 aqueous one solution assay; format: functional, cell-based; conditions: MDA-MB-231, 72 h; how it was run: as §1
[8] = Antiproliferative activity against CD-1 mouse MOE cells derived from 8 to 25 passages after 72 hrs; format: cell-based; conditions: CD-1, MOE
How it was run: (§4)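 MOE cells from pooled oviducts of 8-week-old female CD1 mice in supplemented α-MEM with EGF, insulin, transferrin, selenite, β-estradiol; scrambled and PTEN shRNA/KRAS G12V clones kept under puromycin (plus hygromycin for the mutant). Log-phase cells seeded 5,000/well, overnight, DMSO-dissolved compound added, 72 h; viable cells read by MTS-type absorbance; IC50 in nM relative to DMSO control.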

[9] = Antiproliferative activity against CD-1 mouse MOE cells harboring scrambled RNA after 72 hrs; format: cell-based; conditions: CD-1, MOE; how it was run: as §4
Homo sapiens [10] = species on record: Homo sapiens; test: Inhibition of sodium potassium ATPase in human OVCA432 cells assessed as downregulation of p53 protein expression at 100 nM after 72 hrs by Western blot analysis; format: cell-based
How it was run: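 Cells exposed to 100 nM for 72 h; RIPA lysates, 25 µg protein on SDS-PAGE/PVDF, anti-p53 (1:500) overnight at 4 °C, HRP secondary, chemiluminescence, actin control; densitometry.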

OVCAR-3 [11] = test: Induction of apoptosis in human OVCAR3 cells assessed as decrease in Mcl-1 levels at 100 nM by Western blot analysis; format: functional, cell-based; how it was run: as §2
Homo sapiens [12] = species on record: Homo sapiens; test: Inhibition of sodium potassium ATPase in human OVSAHO cells assessed as increase in ERK phosphorylation levels at 100 nM after 120 mins by Western blot analysis; format: cell-based; how it was run: as §3
OVCAR-3 [13] = test: Antiproliferative activity against human OVCAR3 cells after 72 hrs by CellTiter 96 aqueous one solution assay; format: functional, cell-based; conditions: OVCAR-3, 72 h
How it was run: as §1, with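 “control. Cultures at 37 °C, 5% CO2 in their own media (RPMI, MEM, DMEM, or Medium 199/MCDB for IOSE-80).” for “control.”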

OVCAR-3 [14] = test: Cell cycle arrest in human OVCAR3 cells assessed as accumulation at G2/M phase at 100 nM after 72 hrs by propidium iodide staining-based flow cytometry method; format: functional
How it was run: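 Cells in 6-well plates treated 72 h, trypsinized, fixed in 70% ethanol, PBS-washed, stained in PBS with 1 mg/mL RNase and 50 µg/mL propidium iodide for 30 min in the dark at room temperature; DNA content by flow cytometry, phase distribution compared with vehicle.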

[15] = Antiproliferative activity against CD-1 mouse MOE cells harboring PTENshRNA/KRASG12V mutation after 72 hrs; format: functional, cell-based; conditions: CD-1, MOE; how it was run: as §4
OVCAR-4 = test: Antiproliferative activity against human OVCAR4 cells after 72 hrs by CellTiter 96 aqueous one solution assay; format: functional, cell-based; conditions: OVCAR-4, 72 h; how it was run: as §1
HT-29 = test: Antiproliferative activity against human HT-29 cells after 72 hrs by CellTiter 96 aqueous one solution assay; format: functional, cell-based; conditions: HT-29, 72 h; how it was run: as §1
OVCAR-3 [16] = test: Induction of apoptosis in human OVCAR3 cells assessed as upregulation of cleaved caspase 3 expression at 100 nM by Western blot analysis; format: functional, cell-based; how it was run: as §2
[17] = Antiproliferative activity against CD-1 mouse MOE cells derived from 85 to 120 passages after 72 hrs; format: functional, cell-based; conditions: CD-1, MOE; how it was run: as §4
OVCAR-3 [18] = test: Induction of apoptosis in human OVCAR3 cells assessed as decrease in Bcl-xL levels at 100 nM by Western blot analysis; format: functional, cell-based; how it was run: as §2
Homo sapiens [19] = species on record: Homo sapiens; test: Inhibition of sodium potassium ATPase in human OVSAHO cells assessed as upregulation of p21 protein expression at 100 nM by Western blot analysis; format: cell-based; how it was run: as §2
MDA-MB-435 = test: Antiproliferative activity against human MDA-MB-435 cells after 72 hrs by CellTiter 96 aqueous one solution assay; format: functional, cell-based; conditions: MDA-MB-435, 72 h; how it was run: as §1
OVCAR-5 = test: Antiproliferative activity against human OVCAR5 cells after 72 hrs by CellTiter 96 aqueous one solution assay; format: functional, cell-based; conditions: OVCAR-5, 72 h; how it was run: as §1
Homo sapiens [20] = species on record: Homo sapiens; test: Inhibition of sodium potassium ATPase in human OVCAR3 cells assessed as reduction in TNFalpha-induced NFkappaB activation at 100 nM after 4 hrs by luciferase reporter gene assay relative to control; format: cell-based
How it was run: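 OVCAR3 plated 25,000/well, overnight, transfected 24 h with 0.05 µg/well NF-κB-element luciferase reporter in serum medium; then 10 ng/mL TNFα plus 100 nM compound for 4 h; luciferase luminescence, fold change versus untreated, ANOVA.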

SMILES	Activity (OVSAHO)	inhibition (Homo sapiens [2])	inhibition (Homo sapiens [3])	inhibition (Homo sapiens [5])	inhibition (Homo sapiens [6])	Activity (OVCAR-3 [7])	IC50 [8]	IC50 [9]	inhibition (Homo sapiens [10])	Activity (OVCAR-3 [11])	inhibition (Homo sapiens [12])	Activity (OVCAR-3 [14])	IC50 [15]	Activity (OVCAR-3 [16])	IC50 [17]	Activity (OVCAR-3 [18])	inhibition (Homo sapiens [19])	inhibition (Homo sapiens [20])	further results
C[C@H]1O[C@@H](O[C@H]2[C@@H](O)C[C@H](O[C@H]3[C@@H](O)C[C@H](O[C@H]4CC[C@@]5(C)[C@H](CC[C@@H]6[C@@H]5CC[C@]5(C)[C@@H](C7=CC(=O)OC7)CC[C@]65O)C4)O[C@@H]3C)O[C@@H]2C)C[C@H](O)[C@@H]1O [DIGITOXIN]	Active	Active	Active	Active	Active	Active	> 50000 nM	> 50000 nM	Active	Active	Active	Active	> 50000 nM	Active	> 50000 nM	Active	Active	50%	IC50 [1]: 48.4 nM; IC50 (OVCAR-8): 71.5 nM; IC50 [4]: 250 nM; IC50 (KURAMOCHI): 5910 nM; IC50 (MDA-MB-231): 482 nM; IC50 (OVCAR-3 [13]): 117 nM; IC50 (OVCAR-4): 426 nM; IC50 (HT-29): 67.6 nM; IC50 (MDA-MB-435): 43.3 nM; IC50 (OVCAR-5): 321 nM
CO[C@H]1[C@H](O[C@H]2CC[C@]3(C=O)[C@H]4CC[C@]5(C)[C@@H](C6=CC(=O)OC6)CC[C@]5(O)[C@@H]4CC[C@]3(O)C2)O[C@H](C)[C@H](O)[C@@H]1OC [STREBLOSIDE]	Active	Active	Active	Active	Active	Active	> 50000 nM	> 50000 nM	Active	Active	Active	Active	> 50000 nM	Active	> 50000 nM	Active	Active	29%	–
